According to ChEMBL document CHEMBL5058577, “EUbOPEN Chemogenomics Library 2 (Multiplex)” (2022):

System: Fibroblast
Experiment: Multiplex assay against human fibroblast
Assay type: toxicity, cell-based
In short: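 Live cells were stained at seeding with Hoechst33342, BioTracker Green Microtubule Cytoskeleton Dye, MitoTracker Red and Annexin V Alexa Fluor 680, then imaged on a CQ1 microscope at 37°C and 5% CO2 after compound addition. CellPathfinder machine-learning gating split cells into Hoechst high-intensity objects or normal cells. Normal cells were split into healthy, pyknosed or fragmented nuclei, and pyknosed cells into mitotic or apoptotic. Tubulin, mitochondrial-mass and membrane-permeability phenotypes are per cents of healthy-nucleus cells.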

[1] = 12 h, 1 µM, compound concentration 1 uM, replicate 1
[2] = 12 h, 1 µM, compound concentration 1 uM, replicate 2
[3] = 12 h, 10 µM, compound concentration 10 uM, replicate 1
[4] = 12 h, 10 µM, compound concentration 10 uM, replicate 2
[5] = 24 h, 1 µM, compound concentration 1 uM, replicate 1
[6] = 24 h, 1 µM, compound concentration 1 uM, replicate 2
[7] = 24 h, 10 µM, compound concentration 10 uM, replicate 1
[8] = 24 h, 10 µM, compound concentration 10 uM, replicate 2
[9] = 48 h, 1 µM, compound concentration 1 uM, replicate 1
[10] = 48 h, 1 µM, compound concentration 1 uM, replicate 2
[11] = 48 h, 10 µM, compound concentration 10 uM, replicate 1
[12] = 48 h, 10 µM, compound concentration 10 uM, replicate 2

Cl.NCCc1ccc(O)c(O)c1 [DOPAMINE HYDROCHLORIDE]
Population Apoptotic (%) [1]: 42% | Population Fragmented Nuclei (%) [1]: 13% | Population Healthy Nuclei (%) [1]: 63% | Population Hoechst High Intensity Objects (%) [1]: 1% | Population Membrane Permeable-Phenotype (%) [1]: 0% | Population Mitochondria Different-Phenotype (%) [1]: 1% | Population Mitotic Cells (%) [1]: 57% | Population Normal (%) [1]: 98% | Population Pyknosed Nuclei (%) [1]: 23% | Population Tubulin-Different-Phenotype (%) [1]: 34% | Total Cell Count [1]: 115 | Population Apoptotic (%) [2]: 44% | Population Fragmented Nuclei (%) [2]: 34% | Population Healthy Nuclei (%) [2]: 40% | Population Membrane Permeable-Phenotype (%) [2]: 4% | Population Mitochondria Different-Phenotype (%) [2]: 6% | Population Mitotic Cells (%) [2]: 55% | Population Pyknosed Nuclei (%) [2]: 24% | Population Tubulin-Different-Phenotype (%) [2]: 45% | Total Cell Count [2]: 152 | Population Apoptotic (%) [3]: 56% | Population Fragmented Nuclei (%) [3]: 14% | Population Healthy Nuclei (%) [3]: 62% | Population Hoechst High Intensity Objects (%) [3]: 3% | Population Membrane Permeable-Phenotype (%) [3]: 0% | Population Mitochondria Different-Phenotype (%) [3]: 3% | Population Mitotic Cells (%) [3]: 43% | Population Normal (%) [3]: 96% | Population Pyknosed Nuclei (%) [3]: 23% | Population Tubulin-Different-Phenotype (%) [3]: 14% | Total Cell Count [3]: 135 | Population Apoptotic (%) [4]: 41% | Population Fragmented Nuclei (%) [4]: 35% | Population Healthy Nuclei (%) [4]: 40% | Population Hoechst High Intensity Objects (%) [4]: 4% | Population Membrane Permeable-Phenotype (%) [4]: 6% | Population Mitochondria Different-Phenotype (%) [4]: 6% | Population Mitotic Cells (%) [4]: 58% | Population Normal (%) [4]: 95% | Population Tubulin-Different-Phenotype (%) [4]: 44% | Total Cell Count [4]: 127 | Population Apoptotic (%) [5]: 55% | Population Fragmented Nuclei (%) [5]: 14% | Population Healthy Nuclei (%) [5]: 69% | Population Hoechst High Intensity Objects (%) [5]: 0% | Population Membrane Permeable-Phenotype (%) [5]: 1% | Population Mitochondria Different-Phenotype (%) [5]: 1% | Population Mitotic Cells (%) [5]: 44% | Population Normal (%) [5]: 99% | Population Pyknosed Nuclei (%) [5]: 16% | Population Tubulin-Different-Phenotype (%) [5]: 31% | Total Cell Count [5]: 112 | Population Apoptotic (%) [6]: 51% | Population Fragmented Nuclei (%) [6]: 34% | Population Healthy Nuclei (%) [6]: 47% | Population Hoechst High Intensity Objects (%) [6]: 2% | Population Membrane Permeable-Phenotype (%) [6]: 7% | Population Mitochondria Different-Phenotype (%) [6]: 0% | Population Mitotic Cells (%) [6]: 48% | Population Normal (%) [6]: 97% | Population Pyknosed Nuclei (%) [6]: 18% | Population Tubulin-Different-Phenotype (%) [6]: 37% | Total Cell Count [6]: 150 | Population Apoptotic (%) [7]: 55% | Population Fragmented Nuclei (%) [7]: 16% | Population Healthy Nuclei (%) [7]: 69% | Population Hoechst High Intensity Objects (%) [7]: 2% | Population Membrane Permeable-Phenotype (%) [7]: 1% | Population Mitochondria Different-Phenotype (%) [7]: 5% | Population Mitotic Cells (%) [7]: 44% | Population Normal (%) [7]: 97% | Population Pyknosed Nuclei (%) [7]: 13% | Population Tubulin-Different-Phenotype (%) [7]: 22% | Total Cell Count [7]: 136 | Population Apoptotic (%) [8]: 47% | Population Fragmented Nuclei (%) [8]: 37% | Population Healthy Nuclei (%) [8]: 46% | Population Hoechst High Intensity Objects (%) [8]: 3% | Population Membrane Permeable-Phenotype (%) [8]: 3% | Population Mitochondria Different-Phenotype (%) [8]: 7% | Population Mitotic Cells (%) [8]: 52% | Population Normal (%) [8]: 96% | Population Pyknosed Nuclei (%) [8]: 15% | Population Tubulin-Different-Phenotype (%) [8]: 56% | Total Cell Count [8]: 126 | Population Apoptotic (%) [9]: 36% | Population Fragmented Nuclei (%) [9]: 22% | Population Healthy Nuclei (%) [9]: 66% | Population Hoechst High Intensity Objects (%) [9]: 6% | Population Membrane Permeable-Phenotype (%) [9]: 1% | Population Mitochondria Different-Phenotype (%) [9]: 2% | Population Mitotic Cells (%) [9]: 63% | Population Normal (%) [9]: 93% | Population Pyknosed Nuclei (%) [9]: 10% | Population Tubulin-Different-Phenotype (%) [9]: 28% | Total Cell Count [9]: 110 | Population Apoptotic (%) [10]: 38% | Population Fragmented Nuclei (%) [10]: 33% | Population Healthy Nuclei (%) [10]: 52% | Population Membrane Permeable-Phenotype (%) [10]: 5% | Population Mitochondria Different-Phenotype (%) [10]: 3% | Population Mitotic Cells (%) [10]: 61% | Population Pyknosed Nuclei (%) [10]: 14% | Population Tubulin-Different-Phenotype (%) [10]: 43% | Total Cell Count [10]: 159 | Population Apoptotic (%) [11]: 87% | Population Fragmented Nuclei (%) [11]: 21% | Population Healthy Nuclei (%) [11]: 66% | Population Hoechst High Intensity Objects (%) [11]: 4% | Population Membrane Permeable-Phenotype (%) [11]: 0% | Population Mitochondria Different-Phenotype (%) [11]: 4% | Population Mitotic Cells (%) [11]: 12% | Population Normal (%) [11]: 95% | Population Pyknosed Nuclei (%) [11]: 11% | Population Tubulin-Different-Phenotype (%) [11]: 25% | Total Cell Count [11]: 141 | Population Apoptotic (%) [12]: 90% | Population Fragmented Nuclei (%) [12]: 31% | Population Healthy Nuclei (%) [12]: 60% | Population Hoechst High Intensity Objects (%) [12]: 0% | Population Membrane Permeable-Phenotype (%) [12]: 7% | Population Mitotic Cells (%) [12]: 10% | Population Normal (%) [12]: 99% | Population Pyknosed Nuclei (%) [12]: 8% | Population Tubulin-Different-Phenotype (%) [12]: 56% | Total Cell Count [12]: 116
